From ChEMBL document CHEMBL2321666, “Discovery of a Series of Thiazole Derivatives as Novel Inhibitors of Metastatic Cancer Cell Migration and Invasion” (ACS Med Chem Lett, 2013)
pIC50: −log10 of the molar value.

What was measured:
MDA-MB-231 [1] = experiment: Cytotoxicity against human MDA-MB-231 cells assessed as colony formation at 10 uM after 2 weeks relative to control; type: cell-based; conditions: mda-mb-231, 336 h
Procedure, shortened: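 Clonogenic assay: MDA-MB-231 cells grown for 14 days in six-well plates with or without 10 μM compound. Colony formation expressed as % of DMSO vehicle control.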

MDA-MB-231 [2] = experiment: Inhibition of cell migration in human MDA-MB-231 cells assessed as total number of cells at 10 uM after 24 hrs by transwell migration assay relative to control; values are per cent of control; conditions: MDA-MB-231, 24 h
MDA-MB-231 [3] = experiment: Inhibition of cell invasion in human MDA-MB-231 cells assessed as total number of cells at 10 uM after 24 hrs by matrigel invasion assay relative to control; type: functional; conditions: MDA-MB-231, 24 h
MDA-MB-231 [4] = experiment: Inhibition of cell migration in human MDA-MB-231 cells assessed as total number of cells after 24 hrs by transwell migration assay; type: functional, cell-based; conditions: MDA-MB-231, 24 h
Procedure, shortened: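 Dose-response transwell migration in MDA-MB-231 cells: 2.5 × 10^4 cells in serum-free upper chamber, 5% FBS in the lower chamber.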

HeLa [5] = experiment: Inhibition of cell migration in human HeLa cells assessed as total number of cells at 10 uM after 24 hrs by transwell migration assay relative to control; type: functional
HeLa [6] = experiment: Cytotoxicity against human HeLa cells assessed as colony formation at 10 uM after 2 weeks relative to control; type: cell-based; conditions: 336 h

Compound	Activity (MDA-MB-231 [1])	level, % of control at 10 µM (MDA-MB-231 [2])	inhibition at 10 µM (MDA-MB-231 [3])	pIC50 (MDA-MB-231 [4])	inhibition at 10 µM (HeLa [5])	Activity (HeLa [6])
O=C(Nc1nc(-c2ccccc2)cs1)c1cccnc1	102.8%	80.8%	–	–	–	–
Cn1c(-c2ccccc2)cs/c1=N/C(=O)c1ccc(Cl)cc1	98.2%	28.1%	40%	5.95	60%	–
O=C(Nc1nc(-c2ccccc2)cs1)c1ccc(Cl)cc1	95%	78%	–	–	–	–
CCN(C(=O)c1ccco1)c1nc(-c2ccccc2)cs1	96.5%	54.5%	–	–	–	–
O=C(Nc1nc(-c2ccccc2)cs1)C1CCCC1	99.8%	68.2%	–	–	–	–
O=C(Nc1nc(-c2ccccc2)cs1)c1ccco1	98.8%	88%	–	–	–	–
Cc1ccc(-c2cs/c(=N/C(=O)c3cccs3)n2C)c(C)c1	102.3%	37.1%	–	–	–	–
Cc1ccc(-c2csc(NC(=O)c3ccccc3)n2)c(C)c1	85%	33.7%	40%	6.08	60%	–
COc1cc(OC)c(-c2cs/c(=N/C(=O)c3ccccc3)n2C)c(OC)c1	94%	40.6%	–	–	–	–
CCCCCC(=O)Nc1nc(-c2ccccc2)cs1	90.7%	75.2%	–	–	–	–
COc1ccc(C(=O)Nc2nc(-c3ccccc3)cs2)cc1OC	57.3%	18.6%	–	–	–	–
CCCCCCCCCCCC(=O)N(C)c1nc(-c2ccccc2)cs1	111.1%	80%	–	–	–	–
COc1ccc(C(=O)N(C)c2nc(-c3ccccc3)cs2)cc1OC	97.1%	43.5%	–	–	–	–
Cc1ccc(-c2csc(N(C)C(=O)c3cccs3)n2)c(C)c1	97.7%	72.2%	–	–	–	–
Cn1c(-c2ccccc2)cs/c1=N/C(=O)c1cccs1	85%	43.3%	–	–	–	–
Nc1nc(-c2ccccc2)cs1	103.6%	86%	–	–	–	–
CCn1c(-c2ccccc2)cs/c1=N/C(=O)c1cccs1	97.7%	32.1%	40%	5.68	60%	45%
COc1cc(OC)c(-c2csc(N(C)C(=O)c3ccccc3)n2)c(OC)c1	110.4%	91.5%	–	–	–	–
CCCCCCCCCCCC(=O)Nc1nc(-c2ccccc2)cs1	71.5%	28.3%	40%	6.00	60%	Non-toxic
CN(C(=O)C1CCCCC1)c1nc(-c2ccccc2)cs1	97.5%	72.7%	–	–	–	–
